Reference: ChEMBL document CHEMBL5058577, “EUbOPEN Chemogenomics Library 2 (Multiplex)” (2022)

Test system: U2OS
Assay: Multiplex assay against U2OS
Type: toxicity, cell-based
Settings: human
Summary of the method: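 Live cells were stained at seeding with Hoechst33342, BioTracker Green Microtubule Cytoskeleton Dye, MitoTracker Red and Annexin V Alexa Fluor 680. Following compound addition, they were imaged on a CQ1 microscope at 37°C and 5% CO2 and gated by CellPathfinder machine learning into Hoechst high-intensity objects or normal cells, with normal cells split into healthy, pyknosed or fragmented nuclei and pyknosed cells into mitotic or apoptotic. Tubulin, mitochondrial-mass and membrane-permeability phenotypes are per cents of healthy-nucleus cells.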

[1] = 12 h, 1 µM, compound concentration 1 uM, replicate 1
[2] = 12 h, 1 µM, compound concentration 1 uM, replicate 2
[3] = 12 h, 10 µM, compound concentration 10 uM, replicate 1
[4] = 12 h, 10 µM, compound concentration 10 uM, replicate 2
[5] = 24 h, 1 µM, compound concentration 1 uM, replicate 1
[6] = 24 h, 1 µM, compound concentration 1 uM, replicate 2
[7] = 24 h, 10 µM, compound concentration 10 uM, replicate 1
[8] = 24 h, 10 µM, compound concentration 10 uM, replicate 2
[9] = 48 h, 1 µM, compound concentration 1 uM, replicate 1
[10] = 48 h, 1 µM, compound concentration 1 uM, replicate 2
[11] = 48 h, 10 µM, compound concentration 10 uM, replicate 1
[12] = 48 h, 10 µM, compound concentration 10 uM, replicate 2

For `O=C(CCCc1ccccc1)Nc1nc2ccccc2c(=O)s1`, the “Population Apoptotic (%)” value [1] was 92%, the “Population Fragmented Nuclei (%)” value [1] was 26% and the “Population Healthy Nuclei (%)” value [1] was 64%. For the same molecule, the “Population Hoechst High Intensity Objects (%)” value [1] was 2%, the “Population Membrane Permeable-Phenotype (%)” value [1] was 4% and the “Population Mitochondria Different-Phenotype (%)” value [1] was 2%. The “Population Mitotic Cells (%)” value [1] was 7%, the “Population Normal (%)” value [1] was 97% and the “Population Pyknosed Nuclei (%)” value [1] was 9%. The “Population Tubulin-Different-Phenotype (%)” value [1] was 1%, the “Total Cell Count” value [1] was 274 and the “Population Apoptotic (%)” value [2] was 55%. For the same molecule, the “Population Fragmented Nuclei (%)” value [2] was 17%, the “Population Healthy Nuclei (%)” value [2] was 74% and the “Population Hoechst High Intensity Objects (%)” value [2] was 0%. For the same molecule, the “Population Membrane Permeable-Phenotype (%)” value [2] was 7%, the “Population Mitochondria Different-Phenotype (%)” value [2] was 3% and the “Population Mitotic Cells (%)” value [2] was 44%. For the same molecule, the “Population Normal (%)” value [2] was 100%, the “Population Pyknosed Nuclei (%)” value [2] was 7% and the “Population Tubulin-Different-Phenotype (%)” value [2] was 2%. For the same molecule, the “Total Cell Count” value [2] was 113, the “Population Apoptotic (%)” value [3] was 72% and the “Population Fragmented Nuclei (%)” value [3] was 31%. The “Population Healthy Nuclei (%)” value [3] was 58%, the “Population Hoechst High Intensity Objects (%)” value [3] was 2% and the “Population Membrane Permeable-Phenotype (%)” value [3] was 2%. For the same molecule, the “Population Mitochondria Different-Phenotype (%)” value [3] was 0%, the “Population Mitotic Cells (%)” value [3] was 28% and the “Population Normal (%)” value [3] was 97%. The “Population Pyknosed Nuclei (%)” value [3] was 9%, the “Population Tubulin-Different-Phenotype (%)” value [3] was 1% and the “Total Cell Count” value [3] was 270. For the same molecule, the “Population Apoptotic (%)” value [4] was 100%, the “Population Fragmented Nuclei (%)” value [4] was 20% and the “Population Healthy Nuclei (%)” value [4] was 67%. For the same molecule, the “Population Hoechst High Intensity Objects (%)” value [4] was 4%, the “Population Membrane Permeable-Phenotype (%)” value [4] was 7% and the “Population Mitochondria Different-Phenotype (%)” value [4] was 6%. For the same molecule, the “Population Mitotic Cells (%)” value [4] was 0%, the “Population Normal (%)” value [4] was 95% and the “Population Pyknosed Nuclei (%)” value [4] was 11%. For the same molecule, the “Population Tubulin-Different-Phenotype (%)” value [4] was 6%, the “Total Cell Count” value [4] was 101 and the “Population Apoptotic (%)” value [5] was 79%. For the same molecule, the “Population Fragmented Nuclei (%)” value [5] was 22%, the “Population Healthy Nuclei (%)” value [5] was 68% and the “Population Hoechst High Intensity Objects (%)” value [5] was 1%. The “Population Membrane Permeable-Phenotype (%)” value [5] was 4%, the “Population Mitochondria Different-Phenotype (%)” value [5] was 2% and the “Population Mitotic Cells (%)” value [5] was 20%. The “Population Normal (%)” value [5] was 98%, the “Population Pyknosed Nuclei (%)” value [5] was 9% and the “Population Tubulin-Different-Phenotype (%)” value [5] was 2%. For the same molecule, the “Total Cell Count” value [5] was 325, the “Population Apoptotic (%)” value [6] was 84% and the “Population Fragmented Nuclei (%)” value [6] was 17%. For the same molecule, the “Population Healthy Nuclei (%)” value [6] was 73%, the “Population Hoechst High Intensity Objects (%)” value [6] was 0% and the “Population Membrane Permeable-Phenotype (%)” value [6] was 8%. The “Population Mitotic Cells (%)” value [6] was 15%, the “Population Normal (%)” value [6] was 100% and the “Population Tubulin-Different-Phenotype (%)” value [6] was 3%. For the same molecule, the “Total Cell Count” value [6] was 141, the “Population Apoptotic (%)” value [7] was 86% and the “Population Fragmented Nuclei (%)” value [7] was 25%. For the same molecule, the “Population Healthy Nuclei (%)” value [7] was 65%, the “Population Hoechst High Intensity Objects (%)” value [7] was 2% and the “Population Membrane Permeable-Phenotype (%)” value [7] was 5%. For the same molecule, the “Population Mitochondria Different-Phenotype (%)” value [7] was 1%, the “Population Mitotic Cells (%)” value [7] was 13% and the “Population Normal (%)” value [7] was 97%. For the same molecule, the “Population Pyknosed Nuclei (%)” value [7] was 9%, the “Population Tubulin-Different-Phenotype (%)” value [7] was 4% and the “Total Cell Count” value [7] was 319. The “Population Apoptotic (%)” value [8] was 100%, the “Population Fragmented Nuclei (%)” value [8] was 19% and the “Population Healthy Nuclei (%)” value [8] was 71%. The “Population Hoechst High Intensity Objects (%)” value [8] was 1%, the “Population Membrane Permeable-Phenotype (%)” value [8] was 8% and the “Population Mitochondria Different-Phenotype (%)” value [8] was 2%. For the same molecule, the “Population Mitotic Cells (%)” value [8] was 0%, the “Population Normal (%)” value [8] was 98% and the “Population Tubulin-Different-Phenotype (%)” value [8] was 3%. For the same molecule, the “Total Cell Count” value [8] was 124, the “Population Apoptotic (%)” value [9] was 91% and the “Population Fragmented Nuclei (%)” value [9] was 13%. For the same molecule, the “Population Healthy Nuclei (%)” value [9] was 76%, the “Population Hoechst High Intensity Objects (%)” value [9] was 7% and the “Population Membrane Permeable-Phenotype (%)” value [9] was 3%. For the same molecule, the “Population Mitochondria Different-Phenotype (%)” value [9] was 2%, the “Population Mitotic Cells (%)” value [9] was 8% and the “Population Normal (%)” value [9] was 92%. The “Population Pyknosed Nuclei (%)” value [9] was 9%, the “Population Tubulin-Different-Phenotype (%)” value [9] was 1% and the “Total Cell Count” value [9] was 394. For the same molecule, the “Population Apoptotic (%)” value [10] was 87%, the “Population Fragmented Nuclei (%)” value [10] was 19% and the “Population Healthy Nuclei (%)” value [10] was 71%. The “Population Hoechst High Intensity Objects (%)” value [10] was 5%, the “Population Mitochondria Different-Phenotype (%)” value [10] was 3% and the “Population Mitotic Cells (%)” value [10] was 12%. For the same molecule, the “Population Normal (%)” value [10] was 94%, the “Population Pyknosed Nuclei (%)” value [10] was 8% and the “Population Tubulin-Different-Phenotype (%)” value [10] was 6%. The “Total Cell Count” value [10] was 192, the “Population Apoptotic (%)” value [11] was 91% and the “Population Fragmented Nuclei (%)” value [11] was 20%. The “Population Healthy Nuclei (%)” value [11] was 70%, the “Population Hoechst High Intensity Objects (%)” value [11] was 2% and the “Population Membrane Permeable-Phenotype (%)” value [11] was 5%. The “Population Mitochondria Different-Phenotype (%)” value [11] was 0%, the “Population Mitotic Cells (%)” value [11] was 8% and the “Population Normal (%)” value [11] was 97%. For the same molecule, the “Population Pyknosed Nuclei (%)” value [11] was 8%, the “Population Tubulin-Different-Phenotype (%)” value [11] was 3% and the “Total Cell Count” value [11] was 427. For the same molecule, the “Population Apoptotic (%)” value [12] was 95%, the “Population Fragmented Nuclei (%)” value [12] was 15% and the “Population Healthy Nuclei (%)” value [12] was 72%. The “Population Hoechst High Intensity Objects (%)” value [12] was 0%, the “Population Membrane Permeable-Phenotype (%)” value [12] was 9% and the “Population Mitochondria Different-Phenotype (%)” value [12] was 3%. For the same molecule, the “Population Mitotic Cells (%)” value [12] was 4%, the “Population Normal (%)” value [12] was 99% and the “Population Pyknosed Nuclei (%)” value [12] was 12%. For the same molecule, the “Population Tubulin-Different-Phenotype (%)” value [12] was 5% and the “Total Cell Count” value [12] was 175.
